High-throughput results from PubChem.
Rev-erbA mod: Rev-erb alpha (human) modulation | actives 0.79% (n = 370,000) | AID 1259318 | P20393 | activity, % at 10 µM | Rev-erbα–FITC-DNA binding, fluorescence polarization, 90 min;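 active means activity above about 14%, limit read from the data; passing the limit was not always enough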;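 further: 0% = DMSO wells with 35 nM protein and 100% = DMSO wells with 750 nM protein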
PG9 Ab binder: PG9 antibody binding by small molecule; TR-FRET gp120-PG9 antibody binding; inhibition, % at 6.7 µM; actives 0.43% (n = 360,000); AID 624416; in the data active means inhibition above about 8.5%
Rin1 Abl inh: human Rin1-Abl interaction inhibition; P00519+Q13671; TR-FRET Rin1/Abl binding, biochemical; inhibition, % at 7.35 µM; actives 0.4% (n = 360,000); in the data active means inhibition above about 5%, passing the limit was not always enough
TbMetRS inhib: Trypanosoma brucei MetRS inhibition; purified T. brucei MetRS, ATP depletion, Kinase-Glo luminescence; inhibition, % at 11.9 µM; actives 0.4% (n = 360,000); AID 624268;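 active means inhibition above a per-plate cutoff of the control wells' mean inhibition plus 3 SD, cut at about 5.5% in these data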;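 further: 0% = DMSO wells median and 100% = median of wells with control inhibitor compound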
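Measured by: Kinase-Glo luciferase luminescence reporting remaining unconsumed ATP. Material: purified T. brucei MetRS enzyme. Doses: 11.9 µM compound single dose, 0.9% DMSO. Medium: HEPES buffer containing pyrophosphatase, BSA, spermine, DTT. Times: 15 min preincubation, 2 h reaction, all 25 °C. Reagent: methionine, ATP and bulk E. coli tRNA.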
TbMetRS confirm: confirmation of Trypanosoma brucei MetRS inhibitors | shares compounds with TbMetRS inhib | T. brucei MetRS enzyme, luminescence (ATP depletion) | inhibition, % at 11.9 µM | actives 93% (n = 1,400) | AID 624412; in the data active means inhibition above about 7%
Jurkat tox: Jurkat T cell cytotoxicity for MetRS hits | actives 12% (n = 1,400) | Jurkat cells viability, ATP luminescence | AID 624413 | shares compounds with TbMetRS inhib | inhibition, % at 8.3 µM; in the data active means inhibition above about 15%;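 further: 0% = vehicle and 100% = reference inhibitor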
TbMetRS FP orth: inhibits T. brucei methionyl tRNA synthetase in orthogonal FP test. shares compounds with TbMetRS inhib. purified T. brucei MetRS, fluorescence polarization. inhibition, % at 11.9 µM. actives 44% (n = 1,400); in the data active means inhibition above about 17%;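 further: 0% = vehicle wells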
Numbers without * were called inactive; x = no result shown. This is a sample that favours compounds with a hit; in the whole collection about 1.8% have one here.

SMILES	Rev-erbA mod	PG9 Ab binder	Rin1 Abl inh	TbMetRS inhib	TbMetRS confirm	Jurkat tox	TbMetRS FP orth
O=C(CN1CCCC1c1cccs1)Nc1cccc(S(=O)(=O)N2CCCC2)c1 (configuration not stated)	11	2	1	0	x	x	x
Clc1ccc(OCc2nnc(SCc3nnc(-c4ccccc4)o3)o2)c(Cl)c1	-1	-1	-7	6.7*	17*	0	5
O=C(CCNC(=O)c1ccc(Br)cc1)OCc1ccccc1Cl	1	0	-4	7.0*	34*	-4	19*
CN(C)c1ncnc2c1ncn2[C@H]1CN(Cc2ccncc2)C[C@@H](CO)O1	-2	1	2	0	x	x	x
COc1ccc(S[C@]2(C(=O)N3CCOCC3)CC(=O)N(c3ccc(C#N)cc3)[C@@H]2c2ccc(OC)cc2)cc1	-5	x	x	x	x	x	x
Cc1ccc(S(=O)(=O)Nc2ccnc3ccccc23)cc1	-8	6	0	7.0*	15*	8	8
COC(=O)[C@@]12CCCCC3=C1N(CCC3)C(=O)[C@H]2CC(=O)NCCCN1CCCC1=O	5	x	x	x	x	x	x
COc1cc(OC)cc(-c2c(Sc3ccccc3)c3cc(-c4cnc(OC)nc4)ccc3n2C)c1	-1	1	x	-1	x	x	x
O=C(NCc1nc2ncc(Br)cc2[nH]1)c1ccccc1	5	0	-1	6.8*	16*	1	8
COc1cc2c(cc1O)CC[n+]1cc3c(OC)c(OC)ccc3cc1-2	1	-11	-6	0	x	x	x
Cc1cccc(NC(=O)CNC(=O)c2ccc(-n3cncn3)c([N+](=O)[O-])c2)c1C	3	-2	1	19*	51*	-6	27*
O=C(NCCCc1ccccc1)c1ccc(-n2cncn2)c([N+](=O)[O-])c1	-3	-1	0	21*	58*	-1	35*
O=C(Cn1cnc2ccccc21)Nc1ccc(F)c(F)c1	1	-1	3	17*	30*	2	12
CCOC(=O)C1=C(CC)Nc2ccccc2N=C1NC(=O)Nc1ccc(Cl)c(Cl)c1	2	-1	-2	37*	97*	17*	117*
Cc1ccc(-n2c(SCC(=O)Nc3ccc4c(c3)OCCO4)nnc2-c2cccnc2)cc1	9	x	x	x	x	x	x
COc1ccc(-c2nc3ccccc3nc2-c2ccccc2)cc1	-1	-2	0	0	x	x	x
Cc1ccc(NC(=O)COc2nsnc2N2CCOCC2)cc1Cl	-4	-1	2	0	x	x	x
CN(C)C1C(=O)C(C(=O)NCN2CCCC2)=C(O)C2(O)C(=O)C3=C(O)c4c(O)cccc4C(C)(O)C3CC12 (configuration not stated)	-8	x	x	x	x	x	x
COc1cccc(NC(=O)CSCC(=O)Nc2ccccc2)c1	x	3	0	6.1*	18*	-8	2
CC(C)COC(=O)Nc1nnc(Cc2ccccc2)s1	2	-2	3	10*	3	5	4
C=CCNC(=O)CN1C(=O)c2cccc3cccc1c23	10	-1	-1	0	x	x	x
COc1ccc(OC)c(C2C(C#N)=C(N)Oc3cc(C)n(Cc4ccccn4)c(=O)c32)c1 (configuration not stated)	-2	-1	-2	89*	15*	-8	10
O=C(NCc1cccc(Cl)c1)c1cnn2c1NC(c1ccco1)CC2C(F)(F)F (configuration not stated)	5	0	2	10*	23*	1	14
C#CCNC(=O)C1=C[C@H](c2ccc(C#C)cc2)C[C@H](OCc2ccc(CO)cc2)O1	3	-1	0	0	x	x	x
CCCN1C(=O)S/C(=C\c2ccc(N3CCOCC3)o2)C1=O	-1	-9	1	1	x	x	x
Clc1ccc2nc(CNc3nc(N4CCOCC4)nc4c3ncn4-c3ccsc3)[nH]c2c1	-2	x	x	x	x	x	x
CCO[C@@H]1OC(C(=O)NCc2nc3ccccc3[nH]2)=C[C@H](C(C)(C)C)[C@H]1CCCO	-4	-1	2	6.4*	33*	71*	13
O=C(Nc1ccc(Cl)cc1)Nc1csc([N+](=O)[O-])c1	2	-1	3	12*	22*	73*	22*
Cc1ccc(/C=N/NC(=O)c2cc3c(ccc4ccccc43)o2)o1	-2	-1	3	-1	x	x	x
